In ChEMBL document CHEMBL4480408 (J Med Chem, 2019):

Columns and labels:
[1] = target: GABA-A receptor; anion channel; assay: Displacement of [3H]muscimol from orthosteric binding site of GABA(A) receptor in Sprague-Dawley rat cortical synaptic membranes by liquid scintillation counting
[2] = target: GHB high-affinity binding site (rat)
[3] = Dissociation constant, pKa of the compound; format: physicochemical
[4] = target: T1, GABA-A receptor; alpha-1/beta-2/gamma-2 (Homo sapiens, UniProt P14867+P18507+P47870); format: cell-based
T1 sequence (P14867 whole entry): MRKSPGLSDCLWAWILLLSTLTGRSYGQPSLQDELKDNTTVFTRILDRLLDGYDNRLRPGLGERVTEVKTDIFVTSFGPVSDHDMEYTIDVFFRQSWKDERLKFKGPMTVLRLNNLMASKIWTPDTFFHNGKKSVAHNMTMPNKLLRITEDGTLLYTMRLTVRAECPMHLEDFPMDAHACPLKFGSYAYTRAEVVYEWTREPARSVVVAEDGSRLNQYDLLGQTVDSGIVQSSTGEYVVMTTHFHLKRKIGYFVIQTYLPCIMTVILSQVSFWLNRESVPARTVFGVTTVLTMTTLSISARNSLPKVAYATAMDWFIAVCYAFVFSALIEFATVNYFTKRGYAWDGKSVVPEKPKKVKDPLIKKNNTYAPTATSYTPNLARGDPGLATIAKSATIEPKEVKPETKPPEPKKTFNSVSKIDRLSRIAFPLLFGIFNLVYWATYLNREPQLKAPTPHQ
T1 sequence (P47870 whole entry): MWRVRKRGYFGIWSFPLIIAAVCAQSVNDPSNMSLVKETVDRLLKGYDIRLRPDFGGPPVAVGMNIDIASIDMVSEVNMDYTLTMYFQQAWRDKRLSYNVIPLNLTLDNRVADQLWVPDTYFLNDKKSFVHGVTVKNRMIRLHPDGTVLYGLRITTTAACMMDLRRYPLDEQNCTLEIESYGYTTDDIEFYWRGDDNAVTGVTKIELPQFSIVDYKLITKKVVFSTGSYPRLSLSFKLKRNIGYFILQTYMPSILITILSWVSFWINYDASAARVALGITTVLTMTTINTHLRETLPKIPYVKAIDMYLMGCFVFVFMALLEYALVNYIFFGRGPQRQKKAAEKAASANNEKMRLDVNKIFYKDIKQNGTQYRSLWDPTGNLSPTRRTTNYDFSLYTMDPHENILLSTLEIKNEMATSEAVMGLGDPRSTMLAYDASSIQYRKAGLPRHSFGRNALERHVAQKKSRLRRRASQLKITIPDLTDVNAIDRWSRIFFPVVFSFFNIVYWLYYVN
T1 sequence (P18507 whole entry): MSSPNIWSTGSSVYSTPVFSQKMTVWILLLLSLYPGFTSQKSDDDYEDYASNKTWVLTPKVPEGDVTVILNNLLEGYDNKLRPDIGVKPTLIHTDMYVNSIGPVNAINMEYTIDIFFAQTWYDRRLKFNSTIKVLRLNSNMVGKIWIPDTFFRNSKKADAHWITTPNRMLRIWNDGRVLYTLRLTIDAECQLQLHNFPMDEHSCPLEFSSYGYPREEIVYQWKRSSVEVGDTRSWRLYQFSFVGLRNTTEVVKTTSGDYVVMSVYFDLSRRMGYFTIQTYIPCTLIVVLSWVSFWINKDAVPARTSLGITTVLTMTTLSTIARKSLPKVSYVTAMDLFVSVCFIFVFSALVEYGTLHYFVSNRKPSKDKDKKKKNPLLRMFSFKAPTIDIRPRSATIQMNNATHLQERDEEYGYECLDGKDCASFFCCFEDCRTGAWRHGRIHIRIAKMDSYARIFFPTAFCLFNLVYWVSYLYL

[5] = Chemical stability of the compound; format: physicochemical
[6] = Agonist activity at GABA(B) receptor (unknown origin); parameters: species or system Homo sapiens
[7] = Drug uptake in C57BL/6JRj mouse brain at 10 mg/kg, ip after 30 mins by LC-MS analysis; format: ADME, organism-based; conditions: read-out: Drug uptake
In short: (§1)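 Mice dosed i.p. at 10 mg/kg. Compound concentrations measured in brain (ng/g) and plasma (ng/mL). Brain-to-plasma distribution ratio taken from these two concentrations.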

[8] = Metabolic stability in mouse liver microsomes assessed as compound remaining at 20 uM preincubated for 5 mins followed by NADPH addition and measured at 60 mins by UHPLC-MS/MS analysis; format: ADME, Microsome; conditions: read-out: Stability
In short: (§2)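 Parent loss and parent-drug formation quantified by UHPLC-MS/MS. Percent remaining = internal-standard-corrected peak area at each time ÷ peak area at 0 min × 100. The 0-min peak area was compared with freshly prepared compound in neat buffer and MeCN. A dash at 0 min means the compound degraded during sample preparation and pre-incubation. Mean of three biological replicates.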

[9] = Metabolic stability in mouse liver microsomes assessed as compound remaining at 20 uM preincubated for 5 mins followed by NADPH addition and measured at 30 mins by UHPLC-MS/MS analysis; format: ADME, Microsome; conditions: read-out: Stability; in short: as §2
[10] = Metabolic stability in mouse plasma assessed as compound remaining at 10 uM preincubated for 5 mins followed by NADPH addition and measured at 60 mins by UHPLC-MS/MS analysis; format: ADME, cell-free; conditions: read-out: Stability; in short: as §2
[11] = Metabolic stability in mouse liver microsomes assessed as compound remaining at 20 uM preincubated for 5 mins followed by NADPH addition and measured at 0 min by UHPLC-MS/MS analysis; format: ADME, Microsome; conditions: read-out: Stability; in short: as §2
[12] = Plasma concentration in C57BL/6JRj mouse at 10 mg/kg, ip after 30 mins by LC-MS analysis; format: ADME, organism-based; in short: as §1
[13] = Metabolic stability in mouse plasma assessed as compound remaining at 10 uM preincubated for 5 mins followed by NADPH addition and measured at 0 min by UHPLC-MS/MS analysis; format: ADME, cell-free; conditions: read-out: Stability; in short: as §2
[14] = Ratio of drug uptake in C57BL/6JRj mouse brain to plasma at 10 mg/kg, ip after 30 mins by LC-MS analysis; format: ADME, organism-based; conditions: read-out: BPR; in short: as §1
[15] = Metabolic stability in mouse plasma assessed as compound remaining at 10 uM preincubated for 5 mins followed by NADPH addition and measured at 120 mins by UHPLC-MS/MS analysis; format: ADME, cell-free; conditions: read-out: Stability; in short: as §2

SMILES	Ki [1] [µM]	Ki [2] [µM]	other results
N=c1ccc(-c2ccc(Cl)cc2)nn1CCCC(=O)O	0.61	11	pKi [1]: 6.23; pKi [2]: 4.99
O=C(O)CC1CN2N=C(c3ccccc3)C=CC2=N1 (stereo unspecified)	> 100	427	pKi [2]: 3.41
O=C(O)CC1CN2N=C(c3ccc(Cl)cc3)C=CC2=N1 (stereo unspecified)	> 100	146	pKa [3]: 9.7
O=C(O)Cc1cn2nc(-c3cccc(OCc4ccccc4)c3)ccc2n1	> 100	0.51	pKi [2]: 6.33
On1cc(C2CCNCC2)c(-c2cccc(-c3ccccc3)c2)n1	0.03	> 100	
O=C(O)Cc1cn2ncccc2n1	> 100	9.9	
O=C(O)Cc1cn2ccccc2n1	> 100	72	
N=c1ccc(-c2cccc([N+](=O)[O-])c2)nn1CCCC(=O)O	0.078	13	IC50 [4]: 4.4 µM
N=c1ccc(-c2ccccc2)nn1CCCC(=O)O	0.81	100	
COc1ccc(-c2ccc3nc(CC(=O)O)cn3n2)cc1	> 100	0.83	pKi [2]: 6.09
N=c1ccc(-c2ccc([N+](=O)[O-])cc2)nn1CCCC(=O)O	0.75	14	IC50 [4]: 30 µM
CC(C)(C)C(=O)OCOC(=O)Cc1cn2nc(-c3ccc(Cl)cc3)ccc2n1			Stability [5]: Unstable
N=c1ccc(-c2cccc(N)c2)nn1CCCC(=O)O	1.1	30	IC50 [4]: 30 µM
O=C(O)CCCO [OXYBATE]			EC50 [6]: 5000 µM
CCOC(=O)Cc1cn2nc(-c3ccc(Cl)cc3)ccc2n1			Stability [5]: Unstable
CC(=O)OCOC(=O)Cc1cn2nc(-c3ccc(Cl)cc3)ccc2n1			Stability [5]: Unstable

SMILES	Ki [1] [µM]	Ki [2] [µM]	other results
O=C(O)Cc1cn2nc(-c3ccc(Cl)cc3)ccc2n1	> 100	0.22	concentration at 0.5 h [7]: 59 ng/g; remaining at 1 h, 20 µM [8]: 100%; Stability [5]: Stable; remaining at 0.5 h, 20 µM [9]: 105%; remaining at 1 h, 10 µM [10]: 97%; pKa [3]: 4.5; remaining at 0 h, 20 µM [11]: 100%; concentration at 0.5 h [12]: 7600 ng/mL; remaining at 0 h, 10 µM [13]: 100%; Kp at 0.5 h [14]: 0.008; remaining at 2 h, 10 µM [15]: 99%
COc1ccc(C2=NN3CC(CC(=O)O)N=C3C=C2)cc1 (stereo unspecified)	> 100	45	
N=c1ccc(-c2cccc(O)c2)nn1CCCC(=O)O	0.13	16	IC50 [4]: 3.9 µM
O=C(O)CC1CN2N=C(c3cccc(Cl)c3)C=CC2=N1 (stereo unspecified)	> 100	> 100	
O=C(O)Cc1cn2nc(-c3cccc(Cl)c3)ccc2n1	> 100	0.23	
COc1cccc(-c2ccc3nc(CC(=O)O)cn3n2)c1	> 100	0.44	
N=c1ccc(-c2cccc(OCc3ccccc3)c2)nn1CCCC(=O)O	0.87	4.2	pKi [1]: 6.07; pKi [2]: 5.39
N=c1ccc(-c2cccc(Cl)c2)nn1CCCC(=O)O	0.039	21	pKi [2]: 4.66
N=c1ccc(-c2ccc(O)cc2)nn1CCCC(=O)O	0.22	15	IC50 [4]: 11 µM
O=C(O)Cc1cn2nc(-c3ccc(OCc4ccccc4)cc3)ccc2n1	> 100	2.2	
N=c1ccc(-c2ccc(OCc3ccccc3)cc2)nn1CCCC(=O)O	0.016	3.1	
COc1cccc(C2=NN3CC(CC(=O)O)N=C3C=C2)c1 (stereo unspecified)	> 100	> 100	
CC(C)(C)OC(=O)Cc1cn2nc(-c3ccc(Cl)cc3)ccc2n1			concentration at 0.5 h [7]: 798 ng/g; remaining at 1 h, 20 µM [8]: 98%; remaining at 0.5 h, 20 µM [9]: 90%; remaining at 1 h, 10 µM [10]: 51%; remaining at 0 h, 20 µM [11]: 100%; concentration at 0.5 h [12]: 212 ng/mL; remaining at 0 h, 10 µM [13]: 100%; Kp at 0.5 h [14]: 3.68; remaining at 2 h, 10 µM [15]: 36%
O=C(O)CCC(O)c1ccc(OCc2ccccc2)cc1 (stereo unspecified)	> 100	0.12	
O=C(O)Cc1cn2nc(-c3ccc(Cl)c(Cl)c3)ccc2n1	> 100	0.19	pKi [2]: 6.77
